Data taken from ChEMBL document CHEMBL4330056, “Synthesis and Cytotoxic and Antiviral Profiling of Pyrrolo- and Furo-Fused 7-Deazapurine Ribonucleosides” (J Med Chem, 2018).
Calls of active or inactive are those of the source. No cut-off for these calls is given here.

Columns and labels:
U2OS = experiment: Antiproliferative activity against human U2OS cells after 3 days by MTS assay; format: functional, cell-based; details: 72 h
[1] = Cytotoxicity against human Hep2 cells assessed as reduction in cell viability after 3 days by CellTiter-Glo assay; format: cell-based; details: HEp-2 cells
Human alphaherpesvirus 1 = experiment: Antiviral activity against human herpesvirus 1 HF infected in African green monkey Vero cells assessed as inhibited virus-induced cytopathic effect incubated for 3 days by XTT assay; format: functional, organism-based
HCT-116 [2] = experiment: Antiproliferative activity against human HCT116 cells after 3 days by MTS assay; format: functional, cell-based; details: HCT-116, 72 h
Coxsackievirus B3 = experiment: Antiviral activity against Human coxsackie B3 Nancy infected in human HeLa cells assessed as inhibited virus-induced cytopathic effect incubated for 2 days by XTT assay; format: functional, organism-based
[3] = Antiproliferative activity against human K562-TAX cells after 3 days by MTS assay; format: functional, cell-based; details: 72 h
CCRF-CEM = experiment: Antiproliferative activity against human CCRF-CEM cells after 3 days by MTS assay; format: functional, cell-based; details: 72 h
Hepatitis C virus [4] = experiment: Antiviral activity against Hepatitis C virus genotype 2a infected in human Huh-luc replicon cells after 3 days by luciferase assay; format: functional, organism-based, Hepacivirus hominis; details: subtype 2a, 72 h
BJ = experiment: Antiproliferative activity against human BJ cells after 3 days by MTS assay; details: 72 h
HCT-116 [5] = experiment: Antiproliferative activity against p53 gene knocked out human HCT116 cells after 3 days by MTS assay; format: functional, cell-based; details: HCT-116, 72 h
A549 = experiment: Antiproliferative activity against human A549 cells after 3 days by MTS assay; format: functional, cell-based; details: A549, 72 h
K562 = experiment: Antiproliferative activity against human K562 cells after 3 days by MTS assay; format: functional, cell-based; details: K562, 72 h
Human orthopneumovirus = experiment: Antiviral activity against Human respiratory syncytial virus A2 infected in Hep2 cells assessed as reduction in virus-induced cytopathic effect incubated for 4 days by CellTiter-Glo viability reagent based assay; format: functional, organism-based
dengue virus type 2 = experiment: Antiviral activity against Dengue virus 2 Thailand/16681/84 infected in African green monkey Vero cells assessed as inhibition of virus replication incubated for 3 days by fluorescence microscopy; format: functional, organism-based
Adenosine kinase [6] = target: T1, Adenosine kinase (Homo sapiens, UniProt P55263); experiment: Inhibition of recombinant human ADK using [3H]-adenosine as substrate after 20 mins by TLC scanner-based analysis relative to control
Method in brief: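 ADK inhibition: 50 μM adenosine substrate with 10 μM test compound and 97 ng enzyme, 20 min at 37 °C.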

HL-60 = experiment: Antiproliferative activity against human HL60 cells after 72 hrs by XTT assay; format: functional, cell-based; details: HL-60, 72 h
HeLa S3 = experiment: Antiproliferative activity against human HeLaS3 cells after 72 hrs by XTT assay; format: functional, cell-based; details: HeLa S3, 72 h
[7] = Antiproliferative activity against human CEM-DNR-bulk cells after 3 days by MTS assay; details: 72 h
HepG2 = experiment: Antiproliferative activity against human HepG2 cells after 72 hrs by XTT assay; format: functional, cell-based; details: HepG2, 72 h
Influenza A virus = experiment: Antiviral activity against Influenza A virus (A/Mexico/4108/2009(H1N1)) infected in MDCK cells assessed as inhibited virus-induced cytopathic effect incubated for 2 days by XTT assay; format: functional, organism-based
Adenosine kinase [8] = target: T1, Adenosine kinase; experiment: Substrate activity at recombinant human ADK assessed as compound phosphorylation at 50 uM after 20 mins in presence of [3H]-adenosine by UPLC; format: ADME
MRC5 = experiment: Antiproliferative activity against human MRC5 cells after 3 days by MTS assay; details: MRC5, 72 h
Hepatitis C virus [9] = experiment: Antiviral activity against Hepatitis C virus genotype 1b infected in human Huh-luc replicon cells after 3 days by luciferase assay; format: functional, organism-based, Hepacivirus hominis; details: subtype 1b, 72 h

T1 sequence (P55263 whole entry): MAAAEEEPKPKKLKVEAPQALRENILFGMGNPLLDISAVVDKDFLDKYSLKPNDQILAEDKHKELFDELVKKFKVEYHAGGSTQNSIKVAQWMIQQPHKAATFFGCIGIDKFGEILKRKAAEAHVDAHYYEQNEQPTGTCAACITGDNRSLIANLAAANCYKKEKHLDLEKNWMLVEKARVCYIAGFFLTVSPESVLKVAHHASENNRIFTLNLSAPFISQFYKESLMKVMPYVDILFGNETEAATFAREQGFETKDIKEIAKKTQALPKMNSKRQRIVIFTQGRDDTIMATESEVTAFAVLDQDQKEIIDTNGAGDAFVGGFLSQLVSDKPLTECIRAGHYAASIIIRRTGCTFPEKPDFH

Compound | IC50 (U2OS) [µM] | CC50 at 72 h [1] [µM] | Activity (Human alphaherpesvirus 1) | IC50 (HCT-116 [2]) [µM] | Activity (Coxsackievirus B3) | IC50 [3] [µM] | IC50 (CCRF-CEM) [µM] | EC50 (Hepatitis C virus [4]) [µM] | IC50 (BJ) [µM] | IC50 (HCT-116 [5]) [µM] | IC50 (A549) [µM] | IC50 (K562) [µM] | Activity (Human orthopneumovirus) | Activity (dengue virus type 2) | IC50 (Adenosine kinase [6]) [µM] | IC50 (HL-60) [µM] | IC50 (HeLa S3) [µM] | IC50 [7] [µM] | IC50 (HepG2) [µM] | Activity (Adenosine kinase [8]) [%] | further results
Nc1ncnc2c1c1occc1n2[C@@H]1O[C@H](CO)[C@@H](O)[C@H]1O | 7.09 | > 44.4 | inactive | 48.4 | inactive | 50 | > 50 | 0.33 | > 50 | > 50 | > 50 | 6.04 | inactive | inactive | > 10 | 0.51 | 1.71 | > 50 | 4.51 | 75 | Activity (Influenza A virus): inactive; IC50 (MRC5): > 50 µM; EC50 (Hepatitis C virus [9]): 0.3 µM
Cn1ccc2c3c(-c4ccco4)ncnc3n([C@@H]3O[C@H](CO)[C@@H](O)[C@H]3O)c21 | 3.49 | 2.63 to 16.4 | inactive | 3.82 | inactive | 2.4 | 1.36 | 0.77 | 5.36 | 4.01 | 5.73 | 4.03 | inactive | inactive | 3.58 | 3 | 2.97 | 2.17 | > 50 | 0 | Activity (Influenza A virus): inactive; IC50 (MRC5): 5.89 µM; EC50 (Hepatitis C virus [9]): 0.34 µM
Cn1ccc2c1c1c(N)ncnc1n2[C@@H]1O[C@H](CO)[C@@H](O)[C@H]1O | 50 | 40.9 to 44.4 | inactive | > 50 | inactive | > 50 | 50 | 0.22 | > 50 | > 50 | > 50 | > 50 | inactive | inactive | > 10 | 2.29 | > 50 | > 50 | > 50 | 68 | Activity (Influenza A virus): inactive; IC50 (MRC5): > 50 µM; EC50 (Hepatitis C virus [9]): 0.46 µM
CC(C)C(=O)OC[C@H]1O[C@@H](n2ccc(N)nc2=O)[C@](C)(F)[C@@H]1OC(=O)C(C)C [MERICITABINE] |  | > 44.4 |  |  |  |  |  |  |  |  |  |  |  |  |  |  |  |  |  |  | 
OC[C@H]1O[C@@H](n2c3ccoc3c3c(-c4ccoc4)ncnc32)[C@H](O)[C@@H]1O | 0.64 | > 44.4 | inactive | 12.1 | inactive | 9.78 | 0.21 | > 44.4 | 0.52 | 10.7 | > 50 | 0.42 | inactive | inactive | > 10 | 1.92 | 13.1 | > 50 | 6.71 | 38 | Activity (Influenza A virus): inactive; IC50 (MRC5): > 50 µM; EC50 (Hepatitis C virus [9]): 0.78 µM
CSc1ncnc2c1c1ccn(C)c1n2[C@@H]1O[C@H](CO)[C@@H](O)[C@H]1O | 27.4 | 36.8 to 44 | inactive | 35.9 | inactive | 30 | 25.5 | 17 | > 50 | > 50 | > 50 | 18 | inactive | inactive | > 10 | > 50 | > 50 | 28.2 | > 50 | 0 | Activity (Influenza A virus): inactive; IC50 (MRC5): > 50 µM; EC50 (Hepatitis C virus [9]): 5.98 µM
OC[C@H]1O[C@@H](n2c3ccoc3c3c(-c4cc5ccccc5o4)ncnc32)[C@H](O)[C@@H]1O | 37.8 | > 44.4 | inactive | 48.8 | inactive | 24.3 | 14.1 | > 44.4 | > 50 | 46.5 | 49.3 | 39.6 | inactive | inactive | 0.336 | > 50 | > 50 | 37.1 | 2.83 | 58 | Activity (Influenza A virus): inactive; IC50 (MRC5): > 50 µM; EC50 (Hepatitis C virus [9]): 5.34 µM
Cn1ccc2c1c1c(-c3ccoc3)ncnc1n2[C@@H]1O[C@H](CO)[C@@H](O)[C@H]1O | 2.41 | > 44.4 | inactive | 8.16 | inactive | > 50 | > 50 | 3.45 | > 50 | 9 | > 50 | 0.94 | inactive | inactive | > 10 | > 50 | > 50 | > 50 | > 50 | 9 | Activity (Influenza A virus): inactive; IC50 (MRC5): > 50 µM; EC50 (Hepatitis C virus [9]): 20.2 µM
Cn1ccc2c1c1c(-c3ccco3)ncnc1n2[C@@H]1O[C@H](CO)[C@@H](O)[C@H]1O | 7.37 | > 44.4 | inactive | > 50 | inactive | > 50 | > 50 | > 44.4 | > 50 | > 50 | > 50 | > 50 | inactive | inactive | 7.12 | > 50 | > 50 | > 50 | > 50 | 11 | Activity (Influenza A virus): inactive; IC50 (MRC5): > 50 µM; EC50 (Hepatitis C virus [9]): 0.22 µM
Nc1ncnc2c1ncn2[C@@H]1O[C@H](CO)[C@@H](O)[C@H]1O [ADENOSINE] |  |  |  |  |  |  |  |  |  |  |  |  |  |  |  |  |  |  |  | 73 | 
